From ChEMBL document CHEMBL1121779, “Thiophene systems. 5. Thieno[3,4-b][1,5]benzoxazepines, thieno[3,4-b][1,5]benzothiazepines, and thieno[3,4-b][1,4]benzodiazepines as potential central nervous system agents” (1981)
The source made the active and inactive calls. The calls are words filed in the database; no cut-off is given here.

Tests used:
Rattus norvegicus [1] = test: Reduction in motor activity in rats following p.o. administration.; assay type: functional
Summary of the method: (§1)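 Rats in groups of five given graded oral doses. Locomotor activity counted per rat over 5 min at the time of peak effect, which was set earlier with a selected dose. MDD50 is the dose giving 50% reduction versus controls, taken from linear regression.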

Mus musculus [2] = test: Minimum effective dose causing antagonism of tetrabenazine induced depression in mice was determined when administered perorally; Inactive at 20 mg/kg; assay type: functional, organism-based; set-up: dose 20 mg/kg
Mus musculus [3] = test: Compound was tested for the neuroleptic activity as measured by it's antagonism of d-amphetamine induced lethality in grouped mice(GAL) when administered perorally; assay type: functional; details: po
Mus musculus [4] = test: Inhibition of tetrabenazine induced depression in mice was following p.o. administration; Inactive.; assay type: functional, organism-based
Rattus norvegicus [5] = test: Dose causing 50% reduction of motor activity in rats was measured when administered perorally; Inactive at 50 mg/kg; assay type: functional, organism-based; set-up: dose 50 mg/kg; summary of the method: as §1
Mus musculus [6] = test: Compound was tested for the neuroleptic activity as measured by it's antagonism of d-amphetamine induced lethality in grouped mice(GAL) when administered perorally; 2.4-5.6; assay type: functional; details: po
Mus musculus [7] = test: Minimum effective dose causing antagonism of tetrabenazine induced depression in mice was determined when administered perorally; Inactive; assay type: functional, organism-based
Mus musculus [8] = test: Minimum effective dose causing antagonism of tetrabenazine induced depression in mice was determined when administered perorally; Inactive at 25 mg/kg; assay type: functional, organism-based; set-up: dose 25 mg/kg
Mus musculus [9] = test: Compound was tested for the neuroleptic activity as measured by it's antagonism of d-amphetamine induced lethality in grouped mice(GAL) when administered perorally; 3.2-5.5; assay type: functional; details: po
Mus musculus [10] = test: Minimum effective dose causing antagonism of tetrabenazine induced depression in mice was determined when administered perorally; assay type: functional; details: po, read-out: MED
Mus musculus [11] = test: Compound was tested for the neuroleptic activity as measured by it's antagonism of d-amphetamine induced lethality in grouped mice(GAL) when administered perorally; 1-15; assay type: functional; details: po
Mus musculus [12] = test: Compound was tested for the neuroleptic activity as measured by it''s antagonism of d-amphetamine induced lethality in grouped mice(GAL) when administered perorally; Inactive at 20 mg/kg; assay type: functional, organism-based; set-up: dose 20 mg/kg
Mus musculus [13] = test: Compound was tested for the neuroleptic activity as measured by it's antagonism of d-amphetamine induced lethality in grouped mice(GAL) when administered perorally; 1.1-2.5; assay type: functional; details: po
Mus musculus [14] = test: Compound was tested for the neuroleptic activity as measured by it's antagonism of d-amphetamine induced lethality in grouped mice(GAL) when administered perorally; 5.1-9; assay type: functional; details: po
Mus musculus [15] = test: Compound was tested for the neuroleptic activity as measured by it's antagonism of d-amphetamine induced lethality in grouped mice(GAL) when administered perorally; Inactive; assay type: functional, organism-based
Mus musculus [16] = test: Compound was tested for the neuroleptic activity as measured by it's antagonism of d-amphetamine induced lethality in grouped mice(GAL) when administered perorally; 9-33; assay type: functional; details: po
Mus musculus [17] = test: Compound was tested for the neuroleptic activity as measured by it's antagonism of d-amphetamine induced lethality in grouped mice(GAL) when administered perorally; Inactive at 20 mg/kg; assay type: functional, organism-based; set-up: dose 20 mg/kg
Mus musculus [18] = test: Compound was tested for the neuroleptic activity as measured by it's antagonism of d-amphetamine induced lethality in grouped mice(GAL) when administered perorally; 2.5-3.9; assay type: functional; details: po
Mus musculus [19] = test: Compound was tested for the neuroleptic activity as measured by it's antagonism of d-amphetamine induced lethality in grouped mice(GAL) when administered perorally; 0.09-0.24; assay type: functional; details: po
Mus musculus [20] = test: Compound was tested for the neuroleptic activity as measured by it's antagonism of d-amphetamine induced lethality in grouped mice(GAL) when administered perorally; 1.1-1.9; assay type: functional; details: po
Mus musculus [21] = test: Compound was tested for the neuroleptic activity as measured by it's antagonism of d-amphetamine induced lethality in grouped mice(GAL) when administered perorally; 0.1-0.6; assay type: functional; details: po
Mus musculus [22] = test: Compound was tested for the neuroleptic activity as measured by it's antagonism of d-amphetamine induced lethality in grouped mice(GAL) when administered perorally; 1.4-3.1; assay type: functional; details: po
Mus musculus [23] = test: Compound was tested for the neuroleptic activity as measured by it's antagonism of d-amphetamine induced lethality in grouped mice(GAL) when administered perorally; 1.6-3.8; assay type: functional; details: po
Mus musculus [24] = test: Compound was tested for the neuroleptic activity as measured by it's antagonism of d-amphetamine induced lethality in grouped mice(GAL) when administered perorally; 0.4-3.1; assay type: functional; details: po

In the case of `CN1CCN(C2=Nc3cscc3Nc3ccccc32)CC1`, the MDD50 (Rattus norvegicus [1]) was 15 mg/kg, the MED (Mus musculus [2]) was “inactive” and the ED50 (Mus musculus [3]) was 3.2 mg/kg.

`OCCN1CCN(C2=Nc3ccccc3Oc3c2csc3Cl)CC1` was tested, and the ED50 (Mus musculus [3]) was < 10 mg/kg, the MED (Mus musculus [4]) was “inactive” and the MDD50 (Rattus norvegicus [5]) was “inactive”.

`Cc1ccc2c(c1)N=C(N1CCN(C)CC1)c1cscc1O2` was tested, and the MDD50 (Rattus norvegicus [1]) was 5.96 mg/kg, the ED50 (Mus musculus [6]) was 3.6 mg/kg and the MED (Mus musculus [7]) was “inactive”.

In the case of `CN1CCN(C2=Nc3ccccc3Oc3cscc32)CC1`, the MDD50 (Rattus norvegicus [1]) was 1.3 mg/kg, the MED (Mus musculus [8]) was “inactive” and the ED50 (Mus musculus [3]) was 1.4 mg/kg.

`CN1CCN(C2=Nc3cc(Cl)ccc3Nc3ccccc32)CC1` [CLOZAPINE] was tested, and the MDD50 (Rattus norvegicus [1]) was 21 mg/kg, the ED50 (Mus musculus [9]) was 4.2 mg/kg and the MED (Mus musculus [4]) was “inactive”.

With `OCCN1CCN(C2=Nc3cc(Br)ccc3Oc3cscc32)CC1` the ED50 (Mus musculus [3]) was < 2.5 mg/kg and the MED (Mus musculus [4]) was “inactive”.

For `CN(C)CCCN1c2ccccc2CCc2ccccc21` [IMIPRAMINE], the MDD50 (Rattus norvegicus [1]) was >20 mg/kg, the minimal effective dose (Mus musculus [10]) was 5 mg/kg and the ED50 (Mus musculus [3]) was > 50 mg/kg.

In the case of `CCN1CCN(C2=Nc3cc(C)ccc3Oc3cscc32)CC1`, the ED50 (Mus musculus [11]) was 3.9 mg/kg, the MDD50 (Rattus norvegicus [1]) was <50 mg/kg and the MED (Mus musculus [7]) was “inactive”.

For `CN1CCN(C2=Nc3cscc3Nc3ccc(Cl)cc32)CC1`, the ED50 (Mus musculus [3]) was ≤ 5 mg/kg and the MED (Mus musculus [4]) was “inactive”.

For `Cc1ccc2c(c1)Oc1cscc1C(N1CCN(C)CC1)=N2`, the MED (Mus musculus [7]) was “inactive” and the ED50 (Mus musculus [12]) was “inactive”.

In the case of `CN1CCN(C2=Nc3cc(Cl)ccc3Oc3cscc32)CC1`, the MDD50 (Rattus norvegicus [1]) was 9.6 mg/kg, the ED50 (Mus musculus [13]) was 1.6 mg/kg and the MED (Mus musculus [4]) was “inactive”.

`CCN1CCN(C2=Nc3cc(Cl)ccc3Oc3cscc32)CC1` was tested, and the MDD50 (Rattus norvegicus [1]) was <50 mg/kg, the ED50 (Mus musculus [14]) was 6.8 mg/kg and the MED (Mus musculus [4]) was “inactive”.

In the case of `Cc1ccc2c(c1)N=C(N1CCN(CCO)CC1)c1cscc1O2`, the MDD50 (Rattus norvegicus [1]) was 27.2 mg/kg and the ED50 (Mus musculus [12]) was “inactive”.

With `COc1ccc2c(c1)N=C(N1CCN(C)CC1)c1cscc1O2` the ED50 (Mus musculus [15]) was “inactive”.

With `CN1CCN(C2=Nc3cscc3Nc3ccc(F)cc32)CC1` the ED50 (Mus musculus [16]) was 17.5 mg/kg and the MED (Mus musculus [4]) was “inactive”.

`CN1CCN(C2=Nc3ccccc3Sc3c2csc3Cl)CC1` was tested, and the ED50 (Mus musculus [17]) was “inactive” and the minimal effective dose (Mus musculus [10]) was 1.6 mg/kg.

With `CN1CCN(C2=Nc3cc(Br)ccc3Oc3cscc32)CC1` the MDD50 (Rattus norvegicus [1]) was 16.4 mg/kg, the ED50 (Mus musculus [18]) was 3.1 mg/kg and the MED (Mus musculus [4]) was “inactive”.

`Cc1cccc2c1N=C(N1CCN(CCO)CC1)c1cscc1O2` was tested, and the ED50 (Mus musculus [12]) was “inactive”.

In the case of `COc1ccc2c(c1)N=C(N1CCN(CCO)CC1)c1cscc1O2`, the ED50 (Mus musculus [15]) was “inactive” and the MED (Mus musculus [4]) was “inactive”.

`CN1CCN(C2=Nc3ccccc3Oc3ccc(Cl)cc32)CC1` [LOXAPINE] was tested, and the MDD50 (Rattus norvegicus [1]) was 0.6 mg/kg, the MED (Mus musculus [4]) was “inactive” and the ED50 (Mus musculus [19]) was 0.14 mg/kg.

For `OCCN1CCN(C2=Nc3ccccc3Oc3cscc32)CC1`, the MDD50 (Rattus norvegicus [1]) was 5.4 mg/kg, the ED50 (Mus musculus [3]) was < 10 mg/kg and the MED (Mus musculus [4]) was “inactive”.

`CCN1CCN(C2=Nc3ccccc3Oc3cscc32)CC1` was tested, and the MDD50 (Rattus norvegicus [1]) was 1.66 mg/kg, the ED50 (Mus musculus [20]) was 1.4 mg/kg and the MED (Mus musculus [4]) was “inactive”.

With `COc1ccc2c(c1)Oc1cscc1C(N1CCN(C)CC1)=N2` the ED50 (Mus musculus [15]) was “inactive” and the MED (Mus musculus [4]) was “inactive”.

With `Cc1ccc2c(c1)Oc1cscc1C(N1CCN(CCO)CC1)=N2` the MDD50 (Rattus norvegicus [1]) was 37 mg/kg and the MED (Mus musculus [4]) was “inactive”.

In the case of `CN1CCN(C2=Nc3cscc3N(C)c3ccc(Cl)cc32)CC1`, the MDD50 (Rattus norvegicus [1]) was 4.1 mg/kg, the minimal effective dose (Mus musculus [10]) was 1.56 mg/kg and the ED50 (Mus musculus [12]) was “inactive”.

With `CN1CCN(C2=Nc3ccccc3Sc3cscc32)CC1` the MDD50 (Rattus norvegicus [1]) was <10 mg/kg, the ED50 (Mus musculus [21]) was 0.2 mg/kg and the MED (Mus musculus [8]) was “inactive”.

With `OCCN1CCN(C2=Nc3cc(Cl)ccc3Oc3cscc32)CC1` the MDD50 (Rattus norvegicus [1]) was 19.2 mg/kg, the MED (Mus musculus [4]) was “inactive” and the ED50 (Mus musculus [22]) was 2 mg/kg.

`CN1CCN(C2=Nc3ccccc3Oc3c2csc3Cl)CC1` was tested, and the MDD50 (Rattus norvegicus [1]) was <50 mg/kg, the ED50 (Mus musculus [23]) was 2.4 mg/kg and the minimal effective dose (Mus musculus [10]) was 12.5 mg/kg.

For `Cc1cccc2c1N=C(N1CCN(C)CC1)c1cscc1O2`, the MDD50 (Rattus norvegicus [1]) was >50 mg/kg, the ED50 (Mus musculus [24]) was 1.2 mg/kg and the MED (Mus musculus [4]) was “inactive”.

`CN1CCN(C2=Nc3cscc3N(C)c3ccc(F)cc32)CC1` was tested, and the minimal effective dose (Mus musculus [10]) was 6.25 mg/kg and the ED50 (Mus musculus [15]) was “inactive”.

`OCCN1CCN(C2=Nc3ccccc3Sc3cscc32)CC1` was tested, and the MDD50 (Rattus norvegicus [1]) was <10 mg/kg, the ED50 (Mus musculus [3]) was 0.2 mg/kg and the MED (Mus musculus [4]) was “inactive”.

With `Cc1cc2c(cc1C)Sc1cscc1C(N1CCN(C)CC1)=N2` the ED50 (Mus musculus [15]) was “inactive” and the MED (Mus musculus [4]) was “inactive”.

With `CN1CCN(C2=Nc3cscc3N(C)c3ccccc32)CC1` the MDD50 (Rattus norvegicus [1]) was 51 mg/kg, the minimal effective dose (Mus musculus [10]) was 7.6 mg/kg and the ED50 (Mus musculus [3]) was 6.5 mg/kg.

For `CN1CCN(C2=Nc3cc(Cl)ccc3Sc3cscc32)CC1`, the ED50 (Mus musculus [15]) was “inactive” and the MED (Mus musculus [4]) was “inactive”.
